MT1-MMP act inh: MT1-MMP (human) activation inhibition; P50281; HT1080 RFP-PRO-GFP cells, GFP/RFP ratio fluorescence, overnight; percent of plate control window, DMSO zero; GFP/RFP ratio change, % at 20 µM; actives 0.061% (n = 360,000); AID 651647;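 active = GFP/RFP ratio change of at least 30% with cell ATP level not reduced by more than half and red fluorescence within 50% of control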
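Assay system: RFP-PRO-GFP reporter HT1080 cells; read-out basis: GFP/RFP fluorescence ratio; benchmarks: DMSO wells and RFP-L50D-GFP cells; doses: 20 µM single dose, 1% DMSO; schedule: overnight cell settling, then overnight compound exposure, 37 °C, 5% CO2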
bovine MsrA act: activates bovine MsrA enzyme; purified bovine MsrA, absorbance read-out; activation, % at 10.6 µM; actives 0.3% (n = 360,000); in the data active = activation above about 7.5%;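 also: 0% = vehicle and 100% = reference activator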
DAGLB inhibitor: blocks human DAGLB lipase activity | Q8NCG7 | HEK293T DAGLB membrane lysate, EnzChek fluorogenic substrate | inhibition, % at 5.17 µM | actives 0.059% (n = 340,000) | AID 504411; in the data active = inhibition above about 34%;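 also: 0% = enzyme with vehicle and 100% = wells lacking enzyme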
Target sequence (Q8NCG7 whole entry, looked up): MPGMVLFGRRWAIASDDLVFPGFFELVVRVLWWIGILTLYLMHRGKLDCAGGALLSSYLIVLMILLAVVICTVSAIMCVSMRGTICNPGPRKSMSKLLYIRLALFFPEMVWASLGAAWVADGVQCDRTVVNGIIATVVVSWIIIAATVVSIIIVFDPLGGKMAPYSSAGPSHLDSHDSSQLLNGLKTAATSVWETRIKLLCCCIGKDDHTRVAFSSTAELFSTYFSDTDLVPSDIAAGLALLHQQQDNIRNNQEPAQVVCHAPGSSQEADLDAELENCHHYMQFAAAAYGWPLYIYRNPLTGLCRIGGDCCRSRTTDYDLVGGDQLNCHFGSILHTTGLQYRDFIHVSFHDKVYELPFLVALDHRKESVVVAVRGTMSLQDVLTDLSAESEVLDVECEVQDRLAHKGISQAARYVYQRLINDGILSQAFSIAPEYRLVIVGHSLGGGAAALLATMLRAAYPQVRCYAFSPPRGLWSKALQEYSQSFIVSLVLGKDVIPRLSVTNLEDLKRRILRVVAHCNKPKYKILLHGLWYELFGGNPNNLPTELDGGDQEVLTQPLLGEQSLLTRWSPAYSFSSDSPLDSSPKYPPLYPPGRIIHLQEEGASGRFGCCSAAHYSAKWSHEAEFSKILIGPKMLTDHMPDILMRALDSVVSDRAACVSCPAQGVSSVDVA
MsrA inhibitor: inhibits bovine methionine sulfoxide reductase A; actives 0.75% (n = 360,000); purified bovine MsrA, absorbance read-out; inhibition, % at 15.5 µM; AID 651718;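 also: 0% = vehicle wells with enzyme and 100% = reference inhibitor wells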
MIN6 prolif: induces beta-cell replication in MIN6 cells. MIN6 cells proliferation, ATPlite luminescence, 48 h; cells starved in 0.2% serum; 100% = growth in 10% serum. proliferation, % at 10 µM. actives 0.29% (n = 330,000). AID 2380;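 active = compounds whose signal lies at least 3.5 SD above the mean of all wells on their plate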;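 also: 0% = DMSO-treated cells in low-serum medium and 100% = 10% serum control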
SKN-1 inh: inhibitors of C. elegans SKN-1. AID 624304. C. elegans VP596 Pgst-4::GFP/RFP ratio, acrylamide-induced, 24 h. actives 0.49% (n = 360,000). inhibition, % at 21.8 µM;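 active = interference check ratio from 0.5 to 1.5 plus GFP to RFP signal ratio inhibition reaching or exceeding a fixed threshold, cut at about 30% in these data, passing the limit was not always enough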
MsrA inh confirm: bovine MsrA inhibition, confirmed | shares compounds with MsrA inhibitor | purified bovine MsrA, absorbance read-out | inhibition, % at 15.5 µM | actives 41% (n = 2,300) | AID 651822;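 also: coupled to thioredoxin reductase with NADPH and selenocystamine and DMSO as substrate; 0% = vehicle only and 100% = full effect of reference inhibitor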
The depositor's hits bear a star; nt = no result given. An excerpt weighted towards active compounds, which were near 1.8% of everything screened. Rule as the data show it, unless noted: active = inhibition above about 4.5%; inactive = the rest.

SMILES	MT1-MMP act inh	bovine MsrA act	DAGLB inhibitor	MsrA inhibitor	MIN6 prolif	SKN-1 inh	MsrA inh confirm
O=C(COC(=O)c1cc(=O)[nH]c2ccccc12)NC1CCCCCCC1	1	-3	-1	2	-1	-10	nt
COCC#Cc1cnc2c(c1)C(=O)N([C@@H](C)CO)C[C@H](C)[C@H](CN(C)C(=O)c1ccc3c(c1)OCO3)O2	nt	nt	nt	0	nt	nt	nt
COc1cc(/C=C2/C(C)=C(C#N)c3nc(N)c(C#N)c(C)c32)ccc1OCC(=O)O	nt	nt	nt	5.0*	-6	nt	2
O=C(NC(C(=O)N/N=C/c1ccccc1)c1n[nH]c(=O)c2ccccc12)c1ccccc1 (stereo not drawn)	5	-2	32	-1	1	5	nt
CCOc1ccc(N(C)S(=O)(=O)c2cc(-c3cc(C)no3)ccc2C(C)C)cc1	20	-11	-15	11*	-4	-1	12*
COc1ccc2nc(NC(=O)c3ccco3)sc2c1	7	-2	1	4.7*	-6	4	3
Cc1ccc(/C=N/NC(=S)NCCc2ccccc2)s1	0	-3	-2	1	-3	2	nt
COC(=O)c1cc2c(c3c4cc(F)ccc4n(S(=O)(=O)c4ccccc4)c13)C(=O)N(Cc1ccc(N(C)C)cc1)C2	nt	nt	nt	0	nt	nt	nt
c1ccc(N2CCN(c3nnnn3-c3ccccc3)CC2)cc1	4	-1	3	1	-2	3	nt
Cc1cccnc1Nc1nc(-c2ccc(O)cc2)cs1	4	-1	2	0	-3	7	nt
CC(=O)Nc1ccc2nc(-c3ccc(Br)o3)[nH]c2c1	-2	-15	0	2	-3	5	nt
C[C@@H]1NS(=O)(=O)[C@H]2C[C@@H]3C=C[C@]2(O3)[C@H]1OC(=O)c1ccc(C(C)(C)C)cc1	7	-10	2	0	-1	4	nt
C[C@@H]1CN([C@@H](C)CO)C(=O)CCCn2cc(nn2)CO[C@H]1CN(C)C(=O)Nc1ccc(-c2cccs2)cc1	nt	nt	nt	1	nt	nt	nt
CN(C)c1ccc(/C=N/NC(=O)CCc2c[nH]c3ccccc23)cc1	0	-2	1	5.5*	-2	0	3
COc1ccc2cc3cc(C(=O)NCC4CCCO4)oc3nc2c1 (stereo not drawn)	8	-5	-1	6.2*	-2	15	4
O=C1c2ccccc2-c2onc3ccc(N4CCCC4)c1c23	-9	-8	-47	0	nt	68	nt
Cc1nc(/N=C\c2ccc(N(C)C)cc2)sc1C	1	-2	1	5.8*	0	15	3
O=C(N/N=C/c1ccc(N2CCOCC2)cc1)c1ccc(O)cc1	-4	-6	0	5.6*	-2	3	4.8*
COc1ccc(/C=C/C(=O)Nc2nc(C)c(C(=O)N(C)C)s2)cc1OC	0	-5	1	5.7*	2	-10	5
O=C(O)c1ccc([N+](=O)[O-])c2c1C(=O)c1ccccc1C2=O	6	-3	0	3	0	0	nt
COC(=O)c1cccc2c1-c1ccccc1/C2=N\NC(N)=O	3	-2	-2	2	-5	13	nt
CN(C)c1ccc(/C=N/NC(=O)CCCCCNC(=O)c2ccccc2)cc1	-2	-7	3	4.8*	-3	5	3
CCOC(=O)c1ccc2c(c1)n(CCCS(=O)(=O)[O-])c(/C=C/c1ccc(Cl)cc1)[n+]2CC	1	-4	1	5.6*	-2	6	5.4*
COc1ccc(C(=O)N/N=C/c2cc3ccccc3[nH]c2=O)cc1	4	-4	3	5.0*	-1	-2	4
c1ccc(-n2nnnc2-n2cnc3ccccc32)cc1	-1	-1	1	9.9*	-3	9	4.7*
COc1cc2c(cc1O)CC[n+]1cc3c(OC)c(OC)ccc3cc1-2	0	-4	0	5.2*	0	8	3
C=CCN1C[C@@H](COCc2ccccc2)OCCS1(=O)=O	nt	nt	nt	3	nt	nt	nt
CN(/N=C/c1ccncc1)C1=NCCN1	4	-1	-3	-2	-1	17	nt
Cc1cc(N2CCN(c3nnnn3-c3ccccc3)CC2)n2ncnc2n1	1	-3	-1	-1	0	0	nt
